# Published values collected from several papers.
# Target: Tyrosine-protein kinase ZAP-70 (ZAP70, Homo sapiens, UniProt P43403)
# One construct used (P43403 1-619): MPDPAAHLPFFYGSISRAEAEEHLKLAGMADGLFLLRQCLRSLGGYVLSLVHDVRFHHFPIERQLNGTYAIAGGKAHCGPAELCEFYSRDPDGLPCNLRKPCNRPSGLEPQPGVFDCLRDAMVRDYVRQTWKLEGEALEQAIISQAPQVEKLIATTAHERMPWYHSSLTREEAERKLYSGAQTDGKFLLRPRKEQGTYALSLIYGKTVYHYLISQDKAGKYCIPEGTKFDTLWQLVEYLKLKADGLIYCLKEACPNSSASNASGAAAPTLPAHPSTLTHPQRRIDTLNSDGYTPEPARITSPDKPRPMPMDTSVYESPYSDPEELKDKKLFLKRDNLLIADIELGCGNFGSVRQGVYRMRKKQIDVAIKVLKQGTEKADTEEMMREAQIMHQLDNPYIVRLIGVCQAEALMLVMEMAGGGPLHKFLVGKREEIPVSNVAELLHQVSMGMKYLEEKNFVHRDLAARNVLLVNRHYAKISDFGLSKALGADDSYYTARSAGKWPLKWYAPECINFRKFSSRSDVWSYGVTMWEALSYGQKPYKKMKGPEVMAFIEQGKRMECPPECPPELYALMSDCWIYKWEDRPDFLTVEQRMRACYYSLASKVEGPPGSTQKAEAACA
Structure (SMILES),read-out,mode,technique,tested at,measurement,value
N#CC1(c2ccccn2)CCN(Cc2cc(C(=O)O)c(=O)n3ccccc23)CC1,cell-free assay,,competition with immobilised ligand,1 µM,remaining binding,100%
C[C@H](C(=O)N[C@H]1COc2ccccc2[C@@H]1S(C)(=O)=O)c1ccc(F)cc1,enzyme activity,inhibitor,,10 µM,inhibition,5%
COc1ncccc1-c1cnn2ccc(N3CCN(C(=O)OC(C)C)CC3)nc12,binding,,competition with immobilised ligand,1 µM,remaining binding,88%
Cc1ncc(C)n2nc(/C=C/c3nc(N4CCCC4)cc(N4CCOCC4)n3)nc12,enzyme activity,inhibitor,,10 µM,inhibition,-6%
Cn1cc(-c2cccc(N3CCc4c(sc5c4CC(C)(C)C5)C3=O)c2CO)cc(Nc2ccncn2)c1=O,enzyme activity,inhibitor,,1 µM,inhibition,3%
Cn1cncc1[C@@](O)(COc1ccc(C#N)cc1-c1ccc(OC(F)(F)F)cc1)c1ccc(C#N)cc1,cell-free assay,,competition with immobilised ligand,1 µM,remaining binding,100%
CC(C)(C)c1cc(C=C(C#N)C#N)cc(Br)c1O,enzyme activity,inhibitor,,0.5 µM,remaining activity,91.6%
Nc1ncc(-c2nc(N3CCOCC3)nc(N3CCOCC3)n2)c(C(F)F)n1,binding,,competition with immobilised ligand,10 µM,remaining binding,94%
Cc1nn(C)cc1-c1nc2c(N3CCN(Cc4ccc(Cl)cc4)CC3)c(Cl)cnc2[nH]1,binding,,competition with immobilised ligand,1 µM,remaining binding,100%
C#Cc1n[nH]c2c(-c3cn(C(C)c4ccccn4)c(=O)[nH]c3=O)cc(F)cc12 (stereo not drawn),enzyme activity,inhibitor,,1 µM,inhibition,16.2%
COc1cc(Nc2ncc(F)c(Nc3ccc4c(n3)NC(=O)C(C)(C)O4)n2)cc(OC)c1OC,binding,,,10 µM,inhibition,100%
O=c1[nH]c2ccccc2n1C1CCN(Cc2ccc(-c3[nH]c4cc5ncnc5cc4nc3-c3ccccc3)cc2)CC1,cell-free assay,,,0.5 µM,remaining signal,97.3%
O=C(Nc1cccnn1)N1CCN([C@@H]2CCOc3cc(C(F)(F)F)ccc32)CC1,enzyme activity,inhibitor,,20 µM,inhibition,1%
Cn1cc(-c2cc(F)cc(N3CCn4c(cc5c4CCCC5)C3=O)c2CO)cc(Nc2ccc(N3CCN(C4COC4)CC3)cn2)c1=O,enzyme activity,inhibitor,,0.1 µM,inhibition,16%
c1ccc(C(NCCNC(c2ccccc2)c2ccccc2)c2ccccc2)cc1,enzyme activity,inhibitor,,10 µM,inhibition,3%
